Reference: ChEMBL document CHEMBL3259715, “Shuttle-cargo fusion molecules of transport peptides and the hD2/3 receptor antagonist fallypride: a feasible approach to preserve ligand-receptor binding?” (J Med Chem, 2014)

Key:
[1] = Activity at P-gp in hCMEC/D3 cells at 0.1 to 50 uM after 15 mins by calcein-AM assay; assay type: ADME, cell-based; details: human, cmec/d3, 0.25 h
[2] = Cytotoxicity against hCMEC/D3 cells at 0.1 to 50 uM after 4 hrs by Alamar Blue assay; assay type: cell-based; details: human, hcmec/d3, 4 h
Procedure, shortened: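 Cytotoxicity was tested by AlamarBlue on hCMEC/D3 cells, the same cells used for the calcein assay. The read-out is the fall in metabolic activity, seen as reduced redox potential of viable cells.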

D(2) dopamine receptor = D(2) dopamine receptor (Homo sapiens, UniProt P14416); assay: Displacement of [3H]spiperone from human D2 receptor transfected in HEK cells; assay type: cell-based, HEK293
Sequence of D(2) dopamine receptor (P14416 whole entry): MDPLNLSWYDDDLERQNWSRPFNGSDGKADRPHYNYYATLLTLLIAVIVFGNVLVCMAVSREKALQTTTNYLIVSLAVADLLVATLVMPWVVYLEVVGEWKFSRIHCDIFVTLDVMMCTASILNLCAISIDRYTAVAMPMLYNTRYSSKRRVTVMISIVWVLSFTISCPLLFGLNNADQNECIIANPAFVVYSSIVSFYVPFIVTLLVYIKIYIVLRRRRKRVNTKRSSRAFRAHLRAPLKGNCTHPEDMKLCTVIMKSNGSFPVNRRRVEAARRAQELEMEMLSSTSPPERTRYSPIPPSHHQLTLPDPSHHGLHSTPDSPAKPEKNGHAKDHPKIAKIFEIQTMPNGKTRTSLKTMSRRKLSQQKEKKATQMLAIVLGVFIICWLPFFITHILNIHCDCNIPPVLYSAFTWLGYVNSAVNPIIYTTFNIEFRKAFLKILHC

| Compound | Activity [1] | Ki (D(2) dopamine receptor) [nM] | Activity [2] |
| --- | --- | --- | --- |
| C=CCN1CCC[C@H]1CNC(=O)c1cc(CCCSC2CC(=O)N(CCCCCC(=O)N[C@H](C(=O)N[C@@H](Cc3ccccc3)C(=O)N[C@@H](Cc3ccccc3)C(=O)N[C@@H](Cc3ccc(O)cc3)C(=O)NCC(=O)NCC(=O)N[C@@H](CO)C(=O)N[C@@H](CCCNC(=N)N)C(=O)NCC(=O)N[C@@H](CCCCNC(=O)CN3CCN(CC(=O)O)CCN(CC(=O)O)CCN(CC(=O)O)CC3)C(=O)N[C@@H](CCCNC(=N)N)C(=O)N[C@@H](CC(N)=O)C(=O)N[C@@H](CC(N)=O)C(=O)N[C@@H](Cc3ccccc3)C(=O)N[C@@H](CCCCN)C(=O)N[C@H](C(=O)N[C@@H](CCC(=O)O)C(=O)N[C@@H](CCC(=O)O)C(=O)N[C@@H](Cc3ccc(O)cc3)C(=O)O)[C@@H](C)O)[C@@H](C)O)C2=O)cc(OC)c1OC (stereo not given in full) | Not Active | 8.01 | Non-toxic |
| C=CCN1CCC[C@H]1CNC(=O)c1cc(CCCSC2CC(=O)N(CCCCCC(=O)NCCOCCOCCOCCOCCC(=O)N[C@@H](CCCCNC(=O)CN3CCN(CC(=O)O)CCN(CC(=O)O)CCN(CC(=O)O)CC3)C(=O)N[C@@H](Cc3cnc[nH]3)C(=O)N[C@@H](C)C(=O)N[C@H](C(=O)N[C@@H](Cc3ccc(O)cc3)C(=O)N3CCC[C@H]3C(=O)N[C@@H](CCCNC(=N)N)C(=O)N[C@@H](Cc3cnc[nH]3)C(=O)O)[C@@H](C)CC)C2=O)cc(OC)c1OC (stereo not given in full) | Not Active | 52 | Non-toxic |

Further lines, with some results ahead:

| Activity [1] | Ki (D(2) dopamine receptor) [nM] | Compound | Activity [2] |
| --- | --- | --- | --- |
| Not Active | 1.47 | C=CCN1CCC[C@H]1CNC(=O)c1cc(CCCSC2CC(=O)N(CCCCCC(=O)NCCOCCOCCOCCOCCC(=O)N[C@@H](Cc3cnc[nH]3)C(=O)N[C@@H](C)C(=O)N[C@H](C(=O)N[C@@H](Cc3ccc(O)cc3)C(=O)N3CCC[C@H]3C(=O)N[C@@H](CCCNC(=N)N)C(=O)N[C@@H](Cc3cnc[nH]3)C(=O)O)[C@@H](C)CC)C2=O)cc(OC)c1OC (stereo not given in full) | Non-toxic |
| Not Active | 5.98 | C=CCN1CCC[C@H]1CNC(=O)c1cc(CCCSC2CC(=O)N(CCCCCC(=O)NCCOCCOCCOCCOCCC(=O)N[C@@H](CCCCNC(=O)O/N=C/c3ccc([Si](F)(C(C)(C)C)C(C)(C)C)cc3)C(=O)N[C@@H](Cc3cnc[nH]3)C(=O)N[C@@H](C)C(=O)N[C@H](C(=O)N[C@@H](Cc3ccc(O)cc3)C(=O)N3CCC[C@H]3C(=O)N[C@@H](CCCNC(=N)N)C(=O)N[C@@H](Cc3cnc[nH]3)C(=O)O)[C@@H](C)CC)C2=O)cc(OC)c1OC (stereo not given in full) | Non-toxic |
| Not Active | > 1000 | CC[C@H](C)[C@H](NC(=O)[C@H](C)NC(=O)[C@@H](N)Cc1cnc[nH]1)C(=O)N[C@@H](Cc1ccc(O)cc1)C(=O)N1CCC[C@H]1C(=O)N[C@@H](CCCNC(=N)N)C(=O)N[C@@H](Cc1cnc[nH]1)C(=O)O | Non-toxic |
